≈ marks a conversion by molar mass, not a printed value.
Key:
[1] = tested on: Mus musculus; assay: ED50 value was measured by sc administration against streptococcus pyogenes infection in mice (in vivo, in experiment 1); assay type: functional
Summary of the method: (§1)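 Infected mice were dosed orally or subcutaneously at 1 and 5 h postinfection, 0.25 mL of antibiotic solution in 10% aqueous ethanol per dose. Tartaric acid was added where needed for solubility. Several dose concentrations were tested to give the ED50.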

[2] = species on record: Rattus norvegicus; assay: Fluid concentration in serum tissue was determined in rats at 2 h; assay type: functional
Summary of the method: (§2)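 Rats dosed by gavage at 20 mg/kg; lung, liver, kidney, urine and serum sampled at 0.5, 1, 2, 4 and 6 h after dosing. Antibiotic measured by microbiological assay with Micrococcus luteus seeded in Antibiotic Medium 1. Zone sizes were read against the standard curve for the same compound. Each value is the average of three rats per time point.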

[3] = tested on: Rattus norvegicus; assay: Plasma concentration in rats was determined by subcutaneous administration, 20 mg/kg at 8 h; assay type: functional, organism-based; design: dose 20 mg/kg
Summary of the method: (§3)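 Peripheral plasma antibiotic levels in rats given 20 mg/kg orally or subcutaneously. Plasma was sampled at timed points after dosing. Levels were measured by microbiological agar assay with Micrococcus luteus seeded in Antibiotic Media 1, reading zone sizes, and were calculated from a standard curve for the appropriate compound. Each value is the average of three rats per time point, in μg/mL.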

[4] = tested on: Mus musculus; assay: Plasma concentration in mice was determined by oral administration, 20 mg/kg at 4 h; assay type: functional, organism-based; design: dose 20 mg/kg
Summary of the method: (§4)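 Mice given 20 mg/kg orally or subcutaneously; peripheral plasma sampled at 5, 20 and 40 min and at 1, 2 and 4 h after dosing. Microbiological assay used Micrococcus luteus seeded in Antibiotic Medium 1, with zone sizes converted by the compound's own standard curve. Each value is the average of five mice per time point.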

[5] = tested on: Mus musculus; assay: ED50 value was measured by sc administration against staphylococcus aureus infection in mice (in vivo, in experiment 3); assay type: functional
[6] = tested on: Staphylococcus epidermidis; assay: microbe, parasite or virus in culture; assay type: functional
[7] = tested on: Mus musculus; assay: ED50 value was measured by sc administration against streptococcus pneumoniae infection in mice (in vivo, in experiment 1); assay type: functional; summary of the method: as §1
[8] = tested on: Rattus norvegicus; assay: Plasma concentration in rats was determined by oral administration, 20 mg/kg at 40 min; assay type: functional, organism-based; design: dose 20 mg/kg; summary of the method: as §3
[9] = species on record: Rattus norvegicus; assay: Fluid concentration in liver tissue was determined in rats at 0.5 h; assay type: functional
Summary of the method: (§5)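 Rats were gavaged at 20 mg/kg and tissues sampled 0.5–6 h after dosing. Drug was assayed microbiologically with Micrococcus luteus seeded in Antibiotic Media 1. Zone sizes were read against each compound's own standard curve. Values are the mean of three rats per time point, in μg/g.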

[10] = species on record: Rattus norvegicus; assay: Fluid concentration in urine tissue was determined in rats at 6 h; assay type: functional; summary of the method: as §2
[11] = tested on: Mus musculus; assay: Plasma concentration in mice was determined by subcutaneous administration, 20 mg/kg at 5 min; assay type: functional, organism-based; design: dose 20 mg/kg; summary of the method: as §4
[12] = tested on: Streptococcus pneumoniae; assay: MIC value measured against streptococcus pneumoniae Park1; assay type: functional
[13] = tested on: Streptococcus pneumoniae; assay: Effective dose against mice infected with streptococcus pneumoniae after peroral administration (in vivo); assay type: functional; details: in Mus musculus, po
[14] = species on record: Rattus norvegicus
[15] = tested on: Mus musculus; assay: ED50 value was measured by po administration against streptococcus pyogenes infection in mice (in vivo, in experiment 1); assay type: functional; summary of the method: as §1
[16] = species on record: Rattus norvegicus; assay: Fluid concentration in lung tissue was determined in rats at 0.5 h; assay type: functional; summary of the method: as §2
[17] = tested on: Rattus norvegicus; assay: Plasma concentration in rats was determined by subcutaneous administration, 20 mg/kg at 20 min; assay type: functional, organism-based; design: dose 20 mg/kg; summary of the method: as §3
[18] = species on record: Rattus norvegicus; assay: Fluid concentration in lung tissue was determined in rats at 2 h; assay type: functional; summary of the method: as §2
[19] = tested on: Mus musculus; assay: Plasma concentration in mice was determined by subcutaneous administration, 20 mg/kg at 4 hr; assay type: functional, organism-based; design: dose 20 mg/kg; summary of the method: as §4
[20] = tested on: Mus musculus; assay: Plasma concentration in mice was determined by subcutaneous administration, 20 mg/kg at 2 hr; assay type: functional, organism-based; design: dose 20 mg/kg; summary of the method: as §4
[21] = tested on: Mus musculus; assay: Plasma concentration in mice was determined by subcutaneous administration, 20 mg/kg at 1 hr; assay type: functional, organism-based; design: dose 20 mg/kg; summary of the method: as §4
[22] = species on record: Rattus norvegicus; assay: Fluid concentration in liver tissue was determined in rats at 1 h; assay type: functional; summary of the method: as §2
[23] = tested on: Mus musculus; assay: ED50 value was measured by sc administration against staphylococcus aureus infection in mice (in vivo, in experiment 1); assay type: functional; summary of the method: as §1
[24] = species on record: Rattus norvegicus; assay: Fluid concentration in lung tissue was determined in rats at 4 h; assay type: functional; summary of the method: as §2
[25] = tested on: Mus musculus; assay: ED50 value was measured by po administration against streptococcus pneumoniae infection in mice (in vivo, in experiment 3); assay type: functional
[26] = tested on: Streptococcus pyogenes; assay: Effective dose against mice infected with streptococcus pyogenes after peroral administration (in vivo); assay type: functional; details: in Mus musculus, po
[27] = species on record: Rattus norvegicus; remark: listed apart in the source
[28] = species on record: Rattus norvegicus; assay: Fluid concentration in kidney tissue was determined in rats at 1 h; assay type: functional; summary of the method: as §5
[29] = tested on: Mus musculus; assay: ED50 value was measured by sc administration against streptococcus pneumoniae infection in mice (in vivo, in experiment 3); assay type: functional
[30] = tested on: Haemophilus influenzae; assay: MIC value was measured against haemophilus influenzae CL; assay type: functional
[31] = species on record: Rattus norvegicus; assay: Fluid concentration in lung tissue was determined in rats at 6 h; assay type: functional; summary of the method: as §2
[32] = tested on: Mus musculus; assay: Plasma concentration in mice was determined by oral administration, 20 mg/kg at 2 h; assay type: functional, organism-based; design: dose 20 mg/kg; summary of the method: as §4
[33] = tested on: Staphylococcus aureus; assay: MIC value measured against staphylococcus aureus X1; assay type: functional
[34] = species on record: Rattus norvegicus; assay: Fluid concentration in lung tissue was determined in rats at 1 h; assay type: functional; summary of the method: as §2
[35] = tested on: Mus musculus; assay: ED50 value was measured by po administration against streptococcus pneumoniae infection in mice (in vivo, in experiment 1); assay type: functional; summary of the method: as §1
[36] = species on record: Rattus norvegicus; assay: Fluid concentration in serum tissue was determined in rats at 0.5 h; assay type: functional; summary of the method: as §2
[37] = species on record: Rattus norvegicus; remark: listed apart in the source
[38] = tested on: Staphylococcus aureus; assay: Effective dose against mice infected with Staphylococcus aureus after peroral administration (in vivo); assay type: functional; details: in Mus musculus, po
[39] = tested on: Mus musculus; assay: Plasma concentration in mice was determined by subcutaneous administration, 20 mg/kg at 20 min; assay type: functional, organism-based; design: dose 20 mg/kg; summary of the method: as §4
[40] = tested on: Mus musculus; assay: ED50 value was measured by po administration against staphylococcus aureus infection in mice (in vivo, in experiment 3); assay type: functional
[41] = tested on: Mus musculus; assay: ED50 value was measured by po administration against streptococcus pyogenes infection in mice (in vivo, in experiment 3); assay type: functional
[42] = tested on: Mus musculus; assay: ED50 value was measured by po administration against staphylococcus aureus infection in mice (in vivo, in experiment 1); assay type: functional; summary of the method: as §1
[43] = tested on: Mus musculus; assay: Plasma concentration in mice was determined by subcutaneous administration, 20 mg/kg at 40 min; assay type: functional, organism-based; design: dose 20 mg/kg; summary of the method: as §4
[44] = tested on: Rattus norvegicus; assay: Plasma concentration in rats was determined by subcutaneous administration, 20 mg/kg at 5 min; assay type: functional, organism-based; design: dose 20 mg/kg; summary of the method: as §3
[45] = species on record: Rattus norvegicus; assay: Fluid concentration in urine tissue was determined in rats at 4 h; assay type: functional; summary of the method: as §2
[46] = tested on: Streptococcus pyogenes; assay: MIC value measured against streptococcus pyogenes C203; assay type: functional

MIC [6]: 0.12 µg/mL (≈ 0.154 µM) | MIC [12]: 0.015 µg/mL (≈ 0.0193 µM) | MIC [30]: 0.5 µg/mL (≈ 0.643 µM) | MIC [33]: 0.25 µg/mL (≈ 0.322 µM) | MIC [46]: 0.03 µg/mL (≈ 0.0386 µM)
SMILES: CCCN[C@@H]1[C@H](C)[C@@H](O)[C@](C)(O)[C@@H](CC)OC(=O)[C@H](C)[C@@H](OC2CC(C)(OC)C(O)C(C)O2)[C@H](C)[C@@H](OC2OC(C)CC(N(C)C)C2O)[C@](C)(O)C[C@H]1C (stereo partly specified)
ED50 [1]: 1.7 mg/kg | Activity [2]: 0.23 µg/mL | Plasma concentration [3]: 0.24 µg/mL | Plasma concentration [4]: 0.06 µg/mL | ED50 [5]: 6.1 mg/kg | ED50 [7]: 1.6 mg/kg | Plasma concentration [8]: 0.01 µg/mL | Activity [9]: 0.08 µg/mL | Activity [10]: 11.3 µg/mL | Plasma concentration [11]: 1.58 µg/mL | ED50 [13]: 7 mg/kg | Plasma concentration [14]: 0.04 µg/mL | ED50 [15]: 9 mg/kg | Activity [16]: 0.31 µg/mL | Plasma concentration [17]: 0.07 µg/mL | Activity [18]: 4.9 µg/mL | Plasma concentration [19]: 0.06 µg/mL | Plasma concentration [20]: 0.11 µg/mL | Plasma concentration [21]: 0.39 µg/mL | Activity [22]: 0.17 µg/mL | ED50 [23]: 4.7 mg/kg | Activity [24]: 5.46 µg/mL | ED50 [25]: 6 mg/kg | ED50 [26]: 3 mg/kg | Plasma concentration [27]: 0.08 µg/mL | Activity [28]: 0.31 µg/mL | ED50 [29]: 1.8 mg/kg | Activity [31]: 5.08 µg/mL | Plasma concentration [32]: 0.07 µg/mL | Activity [34]: 2.25 µg/mL | ED50 [35]: 14 mg/kg | Activity [36]: 0.15 µg/mL | Plasma concentration [37]: 0.28 µg/mL | ED50 [38]: 12 mg/kg | Plasma concentration [39]: 0.75 µg/mL | ED50 [40]: 13 mg/kg | ED50 [41]: 6 mg/kg | ED50 [42]: 19 mg/kg | Plasma concentration [43]: 0.47 µg/mL | Plasma concentration [44]: 0.04 µg/mL | Activity [45]: 18.63 µg/mL

— ChEMBL document CHEMBL1125014, “Synthesis and structure-activity relationships of new 9-N-alkyl derivatives of 9(S)-erythromycylamine” (1990)
